Source: PubChem (The Scripps Research Institute Molecular Screening Center)
M5 PAM: positive allosteric modulators of human muscarinic M5 receptor | AID 624038 | CHO-K1 hM5, Fluo-8 calcium, ACh EC20 PAM; 0% = ACh EC20, 100% = ACh EC100 | P08912 | activation, % at 3 µM | hit rate 0.3% among 360,000;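 active means activation above the run cutoff, the mean activation of all test compounds plus 3 SD, cut at about 18% in these data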
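Assay system: CHO-K1 hM5 cells. Also added: acetylcholine at EC20 concentration, added after compound. Dosing: 3 µM, single dose. Times: compound preincubation 140 s before EC20 acetylcholine addition. Signal: Fluo-8 calcium fluorescence. Measure: % activation relative to EC20 and EC100 ACh responses. Repeats: singlicate, one well per test compound.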
M4 antag: antagonists of human muscarinic M4 receptor (CHRM4) | CHO-hM4 cells, ACh EC80, Fluo-8 calcium fluorescence | inhibition, % at 3 µM | hit rate 0.73% among 360,000;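 active means inhibition above its plate's cutoff, the mean inhibition of sample wells plus 3 SD, cut at about 27% in these data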;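 further: 0% = acetylcholine EC80 with DMSO and 100% = DMSO without agonist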
Target sequence (P08173 whole entry, looked up): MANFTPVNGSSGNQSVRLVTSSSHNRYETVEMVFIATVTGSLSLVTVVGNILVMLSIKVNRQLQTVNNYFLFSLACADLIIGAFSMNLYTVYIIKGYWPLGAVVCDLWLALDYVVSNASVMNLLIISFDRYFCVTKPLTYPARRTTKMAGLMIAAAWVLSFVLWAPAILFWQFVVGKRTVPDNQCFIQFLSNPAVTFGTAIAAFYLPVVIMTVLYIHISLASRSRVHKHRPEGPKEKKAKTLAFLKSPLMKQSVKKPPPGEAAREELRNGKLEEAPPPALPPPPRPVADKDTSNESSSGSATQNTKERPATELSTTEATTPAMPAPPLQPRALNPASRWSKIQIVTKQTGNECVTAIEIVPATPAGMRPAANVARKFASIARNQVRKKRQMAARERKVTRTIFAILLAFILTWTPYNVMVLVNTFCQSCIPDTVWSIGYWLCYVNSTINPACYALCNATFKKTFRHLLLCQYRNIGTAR
CHRM4 PAM: positive allosteric modulators of human muscarinic M4 receptor. activation, % at 3 µM. P08173. AID 624126. hit rate 0.4% among 360,000. CHO-K1 hM4/Gqi5, Fluo-8 calcium fluorescence, ACh EC20; 0% = ACh EC20, 100% = maximal ACh;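 active means activation above its plate's cutoff, the mean activation of sample wells plus 3 SD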
CHRM4 agonist: agonists of human muscarinic M4 receptor (CHRM4); activation, % at 3 µM; CHO-K1 hM4/Gqi5, Fluo-8 calcium fluorescence; vehicle 0%, full acetylcholine response 100%; P08173; AID 624127; hit rate 0.14% among 360,000;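 active means activation above the run mean over all test wells plus 3 SD, cut at about 32% in these data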;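 further: peak over basal fluorescence ratio per well then scaled between controls; 0% = DMSO wells and 100% = acetylcholine at EC100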
CHRM5 agonist: agonists of human muscarinic M5 receptor (CHRM5); AID 624037; P08912; activation, % at 3 µM; hit rate 0.19% among 360,000; CHO-K1 hM5 cells, Fluo-8 calcium fluorescence; 0% DMSO wells, 100% maximal acetylcholine response;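 active means activation above the run's mean over test compounds plus 3 SD, cut at about 23% in these data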;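 further: signal is peak over basal fluorescence ratio across the kinetic read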
M5 antag: CHRM5 antagonism in calcium assay; CHO-hM5 cells, Fluo-8 calcium fluorescence, ACh EC80; inhibition, % at 3 µM; hit rate 0.59% among 360,000; AID 624040;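 active means inhibition above a per-plate cutoff, the mean of that plate's test compounds plus 3 SD, cut at about 27% in these data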;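 further: 0% = acetylcholine EC80 with DMSO and 100% = DMSO without agonist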
* = called active by the depositor. Shown are actives, neighbours in structure and some others; about 1.9% of the full set was active somewhere.

SMILES	M5 PAM	M4 antag	CHRM4 PAM	CHRM4 agonist	CHRM5 agonist	M5 antag
CC(=O)c1ccc(NC(=O)COC(=O)c2ccccc2Sc2ccccc2C#N)cc1	-11	0	-11	6	-1	10
CN1CCN(c2ccc(NC(=O)N3CCc4ccccc43)cc2)CC1	1	-5	1	1	-6	7
CCN(CC)c1ccc2cc(C(C)=O)c(=O)oc2c1	-1	5	-4	4	0	5
Cc1cc(C(=O)CN2C(=O)CCC2=O)c(C)n1Cc1ccccc1	17	-12	18*	4	4	-9
Cc1cc(C)nc(/N=C(\N)Nc2ccc(-c3ccccc3)cc2)n1	-18	29*	-29	68*	28*	14
Cc1nc(C)c(-c2ccc(SCC(=O)Nc3cccc(Cl)c3)nn2)s1	-6	-10	6	7	-4	20
CCCCCCCCCn1c2c(c(=N)c3c1CCC3)CCCC2	-16	63*	-20	20	-2	58*
O=c1c2ccccc2[nH]c(=S)n1CCN1CCN(Cc2ccccc2)CC1	0	5	-12	2	-7	6
CN(C)CCOC1c2ccccc2CCc2ccc3ccccc3c21 (stereo not drawn)	-30	12	-12	6	-17	33*
c1ccc(Cn2c(-c3ccccc3)c[n+]3c2SCCC3)cc1	-28	97*	-16	0	-18	96*
OC(COc1ccccc1)CN1CCN(C(c2ccccc2)c2ccccc2)CC1 (stereo not drawn)	-32	17	-13	-1	-25	17
O=C(NCCN1CCOCC1)c1cc2n(n1)C(C(F)(F)F)CC(c1ccc(F)cc1)N2 (stereo not drawn)	-2	-16	1	1	1	-2
Cc1nc2nc(SCC(=O)NCCCN3CCCCCC3)nn2c(C)c1Cc1ccccc1Cl	-13	51*	-11	2	-10	-1
COc1cc(C(=O)Nc2scc(-c3ccc(C)cc3)c2C(=O)O)cc(OC)c1OC	3	62*	-13	-1	0	10
CCN(CC)c1ccc2cc(C=O)c(=O)oc2c1	-19	10	-1	18	29*	5
COc1ccc(C(=O)NC2CCc3ccccc32)cc1OC1CCN(C(C)=O)CC1 (stereo not drawn)	-8	-5	0	13	-3	10
Cc1nc2ccccc2n1CC(=O)NCCN1CCOCC1	1	32*	28	1	1	0
O=C(NCc1ccncc1)[C@@H]1CCCN1C(=O)[C@@H]1CCCN1	-4	-4	0	1	2	4
CS(=O)(=O)c1ccc2nc(NC(=O)Nc3ccc(Cl)c(Cl)c3)sc2c1	0	-13	8	2	0	-5
O=c1[nH]c(C2CCN(S(=O)(=O)c3ccccc3)CC2)nc2c1nnn2Cc1ccc2c(c1)OCCO2	5	95*	-11	-1	-6	2
OCC[C@H]1C[C@H](O)[C@@H](O)[C@@]2(Cc3ccccc3CCO2)O1	0	-1	15	2	3	5
CNC(=O)CN(c1ccc(OC)cc1)S(=O)(=O)c1ccc(F)cc1	28*	-11	20*	0	-6	-7
CSc1nc(N)nc(SCC(=O)c2ccccc2)c1C#N	-10	-5	-3	9	5	-8
Cc1cc(C)c(-c2csc(NC(=O)c3cc([N+](=O)[O-])ccc3N3CCOCC3)n2)c(C)c1	-20	36*	-18	-1	-10	23
CSc1cc(C)nc(N(C)C(C)=O)n1	-5	-12	19*	0	1	7
SMILES	M5 PAM	M4 antag	CHRM4 PAM	CHRM4 agonist	CHRM5 agonist	M5 antag
CC(NC(=O)/C(C#N)=C1\N=C(NC(=O)c2ccco2)c2ccccc21)c1ccccc1 (stereo not drawn)	1	3	-3	3	6	3
Cc1ccc2cc(NC(=O)c3ccc(C(C)(C)C)cc3)ccc2n1	0	20	11	21	-3	27*
CC(O)CNc1nc2sc3c(c2c(=O)n1CCc1ccccc1)CCCCC3 (stereo not drawn)	-4	-4	-3	7	0	-4
CCOC(=O)c1ccc(C(=O)OCC)nc1	21*	-2	1	1	-1	-9
CCN(CC)CCN1C(=O)/C(=C\c2ccc(Cl)c([N+](=O)[O-])c2)SC1=Nc1ccc(OC)cc1	1	19	-18	3	-4	30*
Cc1onc(-c2c(F)cccc2Cl)c1C(=O)NC1CC1	0	-2	-3	2	-1	6
CCOc1ccc(CNc2nc3ccccc3n2C)cc1	21*	-14	1	2	-2	-12
Cc1ccc(CNC(=O)[C@H]2O[C@@H](n3ccc(N)nc3=O)[C@H](O)[C@@H]2O)o1	10	-17	20*	2	1	-14
CCN1CCN(C(=O)c2ccc(C)c(S(=O)(=O)Nc3cccc(C)c3)c2)CC1	1	-8	5	0	-7	0
COC(=O)C1=C(CSc2nc3c(cc2C#N)CN(C)CC3)OC(N)=C(C#N)C1c1ccccc1F (stereo not drawn)	-6	6	-1	1	1	11
Fc1ccc(CNc2ccn3nc(-c4ccccc4)cc3n2)cc1	-2	-9	-1	4	2	0
C[N+](C)(C)CCOC(=O)CCC(=O)OCC[N+](C)(C)C	-3	-4	-6	1	2	-1
COc1ccc(OC)c(S(=O)(=O)N2CCCCCC2)c1	8	6	10	0	-5	-7
O=C1C=CC(=O)N1CCNc1ncc(C(F)(F)F)cc1Cl	5	28*	-8	5	-2	-7
C=CCN(c1ccccc1)S(=O)(=O)c1ccc(Cl)c(C(=O)OCC(=O)c2[nH]c(C)c(C(C)=O)c2C)c1	-19	27*	-30	6	-3	17
COc1cc2cc(C(c3nnnn3C3CCCC3)N3CCCCC3)c(=O)[nH]c2cc1OC (stereo not drawn)	-12	5	12	2	-2	34*
COc1ccc(NC(=O)/C(Cl)=C(/Cl)S(=O)Cc2ccccc2)cn1 (stereo not drawn)	16	36*	4	5	15	42*
CCN1/C(=c2/s/c(=C3/C(=O)N(c4ccccc4)N=C3C)n(CC)c2=O)C=Cc2ccccc21	1	-1	-6	1	2	12
CCn1cnc2c1c(=O)[nH]c(=O)n2Cc1ccccc1	3	-13	3	1	-2	-1
CN(CC(=O)Nc1ccc(N2CCOCC2)cc1)CC(=O)Nc1cccc(C#N)c1	6	-1	23*	6	3	5
